“And” between values parts separate entries of the source, which are not always exact repeats. Equal values may be shown once.
Tests used:
Type in all cases: toxicity, cell-based
[1] = tested on: HEK-293T; assay: Incucyte cell viability with HEK293T; settings: human, 10 µM, compound concentration 10 uM; also: filed as whole numbers so only -1 and 0 and 1 occur
[2] = tested on: Fibroblast; assay: Multiplex assay against human fibroblast; settings: 10 µM, compound concentration 10 uM
Outline: (§1)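 Imaging took place on a CQ1 microscope at 37°C and 5% CO2 once compound had been added to live cells stained at seeding with Hoechst33342, BioTracker Green Microtubule Cytoskeleton Dye, MitoTracker Red and Annexin V Alexa Fluor 680. CellPathfinder machine-learning gating classed cells as Hoechst high-intensity objects or normal cells, classed normal cells as having healthy, pyknosed or fragmented nuclei, and classed pyknosed cells as mitotic or apoptotic. Tubulin, mitochondrial-mass and membrane-permeability phenotypes are per cents of the healthy-nucleus cells.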

[3] = tested on: U2OS; assay: Incucyte cell viability with U2OS; settings: human, 10 µM, compound concentration 10 uM; also: filed as whole numbers so only -1 and 0 and 1 occur
[4] = tested on: HEK-293T; assay: Multiplex assay against HEK293T; settings: human, 10 µM, compound concentration 10 uM; outline: as §1;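 as to Population Tubulin-Different-Phenotype (%): share of the cells with healthy nuclei that show this phenotype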
[5] = tested on: U2OS; assay: Multiplex assay against U2OS; settings: human, 10 µM, compound concentration 10 uM; outline: as §1
[6] = tested on: Fibroblast; assay: Incucyte cell viability with human fibroblast; settings: 10 µM, compound concentration 10 uM; also: filed as whole numbers so only -1 and 0 and 1 occur
[7] = 0 h, replicate number 1, timepoint 0 hours
[8] = 12 h, replicate number 1, timepoint 12 hours
[9] = 18 h, replicate number 1, timepoint 18 hours
[10] = 24 h, replicate number 1, timepoint 24 hours

CN1CCN(Cc2ccc(-c3cnc4[nH]cc(-c5ccc6[nH]ccc6c5)c4c3)cc2)CC1
Growth Rate [1, 7]: 0
Growth Rate ([1]; 6 h, replicate number 2, timepoint 6 hours): 0
Growth Rate [1, 8]: 0
Growth Rate [1, 9]: 0
Growth Rate [1, 10]: 0
Population Apoptotic (%) ([2]; 12 h, replicate 1): 47% and 85%
Population Fragmented Nuclei (%) ([2]; 12 h, replicate 1): 27% and 39% and 35%
Population Hoechst High Intensity Objects (%) ([2]; 12 h, replicate 1): 8% and 16% and 10%
Population Normal (%) ([2]; 12 h, replicate 1): 91% and 83% and 89%
Total Cell Count ([2]; 12 h, replicate 1): 208 and 291 and 107
Population Apoptotic (%) ([2]; 12 h, replicate 2): 50% and 73%
Population Mitotic Cells (%) ([2]; 12 h, replicate 2): 50% and 26%
Population Normal (%) ([2]; 12 h, replicate 2): 69% and 64% and 94%
Total Cell Count ([2]; 12 h, replicate 2): 113 and 71 and 76
Population Apoptotic (%) ([2]; 24 h, replicate 1): 73% and 68% and 81%
Population Fragmented Nuclei (%) ([2]; 24 h, replicate 1): 50% and 59% and 47%
Population Hoechst High Intensity Objects (%) ([2]; 24 h, replicate 1): 16% and 23% and 25%
Population Mitotic Cells (%) ([2]; 24 h, replicate 1): 26% and 31% and 18%
Population Normal (%) ([2]; 24 h, replicate 1): 83% and 76% and 75%
Population Apoptotic (%) ([2]; 24 h, replicate 2): 50% and 100%
Population Healthy Nuclei (%) ([2]; 24 h, replicate 2): 24% and 25% and 11%
Population Hoechst High Intensity Objects (%) ([2]; 24 h, replicate 2): 26% and 33% and 52%
Population Normal (%) ([2]; 24 h, replicate 2): 73% and 66% and 47%
Total Cell Count ([2]; 24 h, replicate 2): 136 and 91 and 73
Population Fragmented Nuclei (%) ([2]; 48 h, replicate 1): 75%
Population Healthy Nuclei (%) ([2]; 48 h, replicate 1): 13%
Population Hoechst High Intensity Objects (%) ([2]; 48 h, replicate 1): 28%
Population Membrane Permeable-Phenotype (%) ([2]; 48 h, replicate 1): 41%
Population Normal (%) ([2]; 48 h, replicate 1): 71%
Population Pyknosed Nuclei (%) ([2]; 48 h, replicate 1): 10%
Population Tubulin-Different-Phenotype (%) ([2]; 48 h, replicate 1): 58%
Total Cell Count ([2]; 48 h, replicate 1): 121
Population Apoptotic (%) ([2]; 48 h, replicate 2): 100%
Population Fragmented Nuclei (%) ([2]; 48 h, replicate 2): 79%
Population Healthy Nuclei (%) ([2]; 48 h, replicate 2): 11%
Population Hoechst High Intensity Objects (%) ([2]; 48 h, replicate 2): 40%
Population Membrane Permeable-Phenotype (%) ([2]; 48 h, replicate 2): 0%
Population Mitochondria Different-Phenotype (%) ([2]; 48 h, replicate 2): 0%
Population Mitotic Cells (%) ([2]; 48 h, replicate 2): 0%
Population Normal (%) ([2]; 48 h, replicate 2): 59%
Population Pyknosed Nuclei (%) ([2]; 48 h, replicate 2): 8%
Population Tubulin-Different-Phenotype (%) ([2]; 48 h, replicate 2): 50%
Total Cell Count ([2]; 48 h, replicate 2): 57
Growth Rate ([3]; 0 h, replicate number 2, timepoint 0 hours): 0
Growth Rate [3, 8]: 1
Growth Rate [3, 9]: 0
Growth Rate [3, 10]: 0
Population Fragmented Nuclei (%) ([4]; 12 h, replicate 1): 11% and 13% and 21%
Population Hoechst High Intensity Objects (%) ([4]; 12 h, replicate 1): 16% and 24% and 18%
Population Membrane Permeable-Phenotype (%) ([4]; 12 h, replicate 1): 20% and 12% and 28%
Population Normal (%) ([4]; 12 h, replicate 1): 83% and 75% and 81%
Population Pyknosed Nuclei (%) ([4]; 12 h, replicate 1): 59% and 81%
Population Membrane Permeable-Phenotype (%) ([4]; 12 h, replicate 2): 0% and 15%
Population Normal (%) ([4]; 12 h, replicate 2): 87% and 97%
Population Tubulin-Different-Phenotype (%) ([4]; 12 h, replicate 2): 66% and 53% and 95%
Population Fragmented Nuclei (%) ([4]; 24 h, replicate 1): 16%
Population Hoechst High Intensity Objects (%) ([4]; 24 h, replicate 1): 29% and 32% and 15%
Population Membrane Permeable-Phenotype (%) ([4]; 24 h, replicate 1): 11% and 15%
Population Normal (%) ([4]; 24 h, replicate 1): 70% and 67% and 84%
Population Membrane Permeable-Phenotype (%) ([4]; 24 h, replicate 2): 0% and 8% and 9%
Population Normal (%) ([4]; 24 h, replicate 2): 78% and 93%
Population Apoptotic (%) ([4]; 48 h, replicate 1): 90%
Population Fragmented Nuclei (%) ([4]; 48 h, replicate 1): 29%
Population Healthy Nuclei (%) ([4]; 48 h, replicate 1): 3%
Population Hoechst High Intensity Objects (%) ([4]; 48 h, replicate 1): 31%
Population Membrane Permeable-Phenotype (%) ([4]; 48 h, replicate 1): 0%
Population Mitotic Cells (%) ([4]; 48 h, replicate 1): 9%
Population Normal (%) ([4]; 48 h, replicate 1): 68%
Population Pyknosed Nuclei (%) ([4]; 48 h, replicate 1): 66%
Population Tubulin-Different-Phenotype (%) ([4]; 48 h, replicate 1): 80%
Total Cell Count ([4]; 48 h, replicate 1): 216
Population Apoptotic (%) ([4]; 48 h, replicate 2): 96%
Population Fragmented Nuclei (%) ([4]; 48 h, replicate 2): 17%
Population Healthy Nuclei (%) ([4]; 48 h, replicate 2): 7%
Population Hoechst High Intensity Objects (%) ([4]; 48 h, replicate 2): 18%
Population Membrane Permeable-Phenotype (%) ([4]; 48 h, replicate 2): 22%
Population Mitochondria Different-Phenotype (%) ([4]; 48 h, replicate 2): 100%
Population Mitotic Cells (%) ([4]; 48 h, replicate 2): 3%
Population Normal (%) ([4]; 48 h, replicate 2): 81%
Population Pyknosed Nuclei (%) ([4]; 48 h, replicate 2): 75%
Population Tubulin-Different-Phenotype (%) ([4]; 48 h, replicate 2): 100%
Total Cell Count ([4]; 48 h, replicate 2): 158
Population Apoptotic (%) ([5]; 12 h, replicate 1): 81% and 75%
Population Hoechst High Intensity Objects (%) ([5]; 12 h, replicate 1): 11% and 4% and 8%
Population Membrane Permeable-Phenotype (%) ([5]; 12 h, replicate 1): 87% and 74% and 69%
Population Mitochondria Different-Phenotype (%) ([5]; 12 h, replicate 1): 64% and 37%
Population Mitotic Cells (%) ([5]; 12 h, replicate 1): 18% and 24% and 25%
Population Normal (%) ([5]; 12 h, replicate 1): 88% and 95% and 91%
Total Cell Count ([5]; 12 h, replicate 1): 171 and 167 and 190
Population Fragmented Nuclei (%) ([5]; 12 h, replicate 2): 17% and 14% and 13%
Population Hoechst High Intensity Objects (%) ([5]; 12 h, replicate 2): 6% and 15%
Population Membrane Permeable-Phenotype (%) ([5]; 12 h, replicate 2): 40% and 72% and 63%
Population Mitochondria Different-Phenotype (%) ([5]; 12 h, replicate 2): 100% and 96% and 36%
Population Normal (%) ([5]; 12 h, replicate 2): 94% and 84%
Total Cell Count ([5]; 12 h, replicate 2): 76 and 116 and 120
Population Apoptotic (%) ([5]; 24 h, replicate 1): 98% and 93% and 64%
Population Membrane Permeable-Phenotype (%) ([5]; 24 h, replicate 1): 100% and 90% and 39%
Population Normal (%) ([5]; 24 h, replicate 1): 90% and 76% and 93%
Total Cell Count ([5]; 24 h, replicate 1): 166 and 199 and 279
Population Apoptotic (%) ([5]; 24 h, replicate 2): 95% and 100% and 66%
Population Membrane Permeable-Phenotype (%) ([5]; 24 h, replicate 2): 40%
Population Mitochondria Different-Phenotype (%) ([5]; 24 h, replicate 2): 39%
Population Normal (%) ([5]; 24 h, replicate 2): 81% and 66% and 89%
Population Tubulin-Different-Phenotype (%) ([5]; 24 h, replicate 2): 18%
Total Cell Count ([5]; 24 h, replicate 2): 122 and 91 and 140
Population Apoptotic (%) ([5]; 48 h, replicate 1): 100%
Population Fragmented Nuclei (%) ([5]; 48 h, replicate 1): 31%
Population Healthy Nuclei (%) ([5]; 48 h, replicate 1): 2%
Population Hoechst High Intensity Objects (%) ([5]; 48 h, replicate 1): 14%
Population Membrane Permeable-Phenotype (%) ([5]; 48 h, replicate 1): 66%
Population Mitochondria Different-Phenotype (%) ([5]; 48 h, replicate 1): 100%
Population Mitotic Cells (%) ([5]; 48 h, replicate 1): 0%
Population Normal (%) ([5]; 48 h, replicate 1): 85%
Population Pyknosed Nuclei (%) ([5]; 48 h, replicate 1): 66%
Population Tubulin-Different-Phenotype (%) ([5]; 48 h, replicate 1): 100%
Total Cell Count ([5]; 48 h, replicate 1): 148
Population Fragmented Nuclei (%) ([5]; 48 h, replicate 2): 8%
Population Healthy Nuclei (%) ([5]; 48 h, replicate 2): 64%
Population Hoechst High Intensity Objects (%) ([5]; 48 h, replicate 2): 24%
Population Membrane Permeable-Phenotype (%) ([5]; 48 h, replicate 2): 100%
Population Normal (%) ([5]; 48 h, replicate 2): 75%
Population Pyknosed Nuclei (%) ([5]; 48 h, replicate 2): 27%
Population Tubulin-Different-Phenotype (%) ([5]; 48 h, replicate 2): 95%
Total Cell Count ([5]; 48 h, replicate 2): 80
Growth Rate [6, 7]: 0
Growth Rate [6, 8]: 0
Growth Rate [6, 9]: 0
Growth Rate [6, 10]: 0
